Data set [1] has as its system HepG2. The data set can be described thus: Increase in glucose consumption in human HepG2 cells assessed as Gx/GDMSO ratio at 5 mM by glucose oxidase assay. It counts as functional. The gist of the method: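 HepG2 glucose consumption screen. Test compounds at 25 μM, metformin at 5 mM. Activity expressed as ratio of glucose consumption to DMSO-treated cells (Gx/G_DMSO).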

Data set [2] is described as follows: Effect on high fat diet-fed KK-Ay mouse model of obesity and diabetes assessed as total body weight gain at 5 mg/kg, po (reference value: 43.5 +/- 5.24 g). Format: ADME, organism-based. To be noted: in vivo. The gist of the method: (§1)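 KK-Ay mice on lipogenic diet, with C57BL/6J mice as normal controls, dosed orally at 50 or 100 mg/kg (test) or 5 mg/kg (RGZ). Food intake (g/day), water intake (mL/day) and body weight recorded before and after treatment; body weight gain calculated. Mean±SD, 8-9 mice per group.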

A short description of data set [3]: Effect on high fat diet-fed KK-Ay mouse model of obesity and diabetes assessed as water intake at 5 mg/kg, po (reference value: 21.2 +/- 4.17 ml/day). It counts as ADME, organism-based. To be noted: in vivo. The method in brief: as §1
The test system of data set [4] is L6. The data set can be described thus: Increase in glucose consumption in rat L6 cells at 20 uM after 24 hrs by glucose oxidase assay. It counts as functional, cell-based. The gist of the method: (§2)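 L6 myotubes treated with DMSO, compound or RGZ (20 μM) at the indicated concentrations for 24 h. Culture supernatants assayed for glucose consumption and lactate release; lysed cells assayed for ATP, normalized to protein. Mean ± SD of 3 independent experiments vs DMSO.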

The subject of data set [5] is HepG2. Description: Induction of glycolysis in human HepG2 cells assessed as reduction in cellular ATP production at 20 uM measured after 24 hrs. It counts as functional, cell-based. The gist of the method: (§3)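 HepG2 cells treated 24 h at the indicated concentrations; RGZ as reference. Supernatants used for glucose consumption and lactate release; lysed cells used for ATP, normalized to protein content. Mean ± SD of 3 or 4 separate experiments; compared with DMSO.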

Data set [6] relates to Mus musculus. Description: Anti-diabetic activity in high fat diet-fed KK-Ay mouse model of obesity and diabetes assessed reduction in total protein level in urine at 5 mg/kg, po measured after 24 hrs. Format: functional, organism-based. The gist of the method:
(§4)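 Before study end, 24-h urine collected from C57BL/6J controls and KK-Ay mice (untreated, oral 50 or 100 mg/kg compound, or 5 mg/kg rosiglitazone). Volume, glucose, total protein and microalbumin measured by kits. Mean ± SD, 8-9 mice per group, vs C57BL/6J or untreated KK-Ay.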

Data set [7] relates to Mus musculus. The data set can be described thus: Anti-diabetic activity in high fat diet-fed KK-Ay mouse model of obesity and diabetes assessed as improved pathological changes in kidney at 5 mg/kg, po by hematoxylin and eosin staining based histopathological analysis. It counts as functional, organism-based. The method in brief: (§5)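 Mice sacrificed at study end, with KK-Ay given 50 or 100 mg/kg compound or 5 mg/kg rosiglitazone orally and C57BL/6J as normal controls. Kidney and pancreas sections H&E stained, imaged at 200×, pathological changes scored. Mean ± SD of 8-9 mice per group.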

Data set [8] relates to Mus musculus. Description: Antidiabetic activity in KK-Ay mouse assessed as effect on Triglycerides level at 5 mg/kg, po for 24 hrs by ELISA (reference value: 4.01 +/- 1.83 mM). It counts as functional.
Data set [9] in a line: Effect on high fat diet-fed KK-Ay mouse model of obesity and diabetes assessed as food intake at 5 mg/kg, po (reference value: 5.67 +/- 0.55 g/day). It counts as ADME, organism-based. To be noted: in vivo. The gist of the method:
as §1

Data set [10] deals with Mus musculus. The data set can be described thus: Anti-diabetic activity in high fat diet-fed KK-Ay mouse model of obesity and diabetes assessed as reduction in microalbumin level in urine at 5 mg/kg, po measured after 24 hrs. It counts as functional, organism-based. The method in brief:
as §4

In data set [11] the test system is Mus musculus. Description: Antidiabetic activity in KK-Ay mouse assessed as effect on LDL level at 5 mg/kg, […] by ELISA (reference value: 1.11 +/- 0.24 mM). It counts as functional. For orientation: ELISA stands for enzyme-linked immunosorbent assay.
In data set [12] the test system is Mus musculus. Description: Antidiabetic activity in KK-Ay mouse assessed as effect on HOMA-IR level at 5 mg/kg, […] by ELISA (reference value: 137 +/- 18.4). It counts as functional.
Data set [13] concerns Mus musculus. Description: Antidiabetic activity in KK-Ay mouse assessed as effect on cholesterol level at 5 mg/kg, […] by ELISA (reference value: 7.38 +/- 1.03 mM). It counts as functional.
Data set [14] relates to Mus musculus. The data set can be described thus: Antidiabetic activity in KK-Ay mouse assessed as effect on serum Creatinine level at 5 mg/kg, po for 24 hrs by ELISA (reference value: 124 +/- 35.1 uM). It counts as functional.
The test system of data set [15] is L6. The data set can be described thus: Increase in glucose consumption in rat L6 cells at 20 uM measured after 24 hrs. It counts as functional, cell-based. The method in brief: as §2
In data set [16] the test system is Mus musculus. The data set can be described thus: Antidiabetic activity in KK-Ay mouse assessed as effect on BUN level at 5 mg/kg, […] by ELISA (reference value: 12.8 +/- 2.97 mM). It counts as functional.
Data set [17] concerns HepG2. The data set can be described thus: Induction of glycolysis in human HepG2 cells assessed as increase in lactate release at 20 uM measured after 24 hrs.
For data set [18], the system named is Mus musculus. Description: Antidiabetic activity in KK-Ay mouse assessed as effect on AGE level at 5 mg/kg, […] by ELISA (Rvb 2.85 +/- 0.92 ug/ml). It counts as functional.
Data set [19] deals with L6. Description: Induction of glycolysis in rat L6 cells assessed as reduction in cellular ATP production at 20 uM measured after 24 hrs. It counts as functional, cell-based. The method in brief:
as §2

Data set [20] relates to HepG2. Description: Increase in glucose consumption in human HepG2 cells at 20 uM measured after 24 hrs. Format: functional, cell-based. The method in brief: as §3
The test system of data set [21] is Mus musculus. The data set can be described thus: Anti-diabetic activity in overnight fasted diabetic KK-Ay mouse assessed as increase in insulin responsiveness by measuring blood glucose at 5 mg/kg, po measured after 35 days by insulin tolerance test. Format: functional, organism-based. To be noted: time 35.0 day. The method in brief:
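KK-Ay mice orally treated with 50 or 100 mg/kg compound or 5 mg/kg rosiglitazone, C57BL/6J as normal controls. After 35 days of treatment, oral glucose tolerance test and insulin tolerance test run. Blood glucose plotted against time, AUC calculated. Mean ± SD, 8-9 mice per group.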

The subject of data set [22] is Mus musculus. The data set can be described thus: Antidiabetic activity in KK-Ay mouse assessed as reduction in fasting blood glucose level at 5 mg/kg, po for 50 days by glucose oxidase method (reference value: 13.2 +/- 2.06 mM). Format: functional. To be noted: time 50 day. The gist of the method: (§6)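 Lipogenic-diet KK-Ay mice given 50 or 100 mg/kg compound or 5 mg/kg rosiglitazone orally for 50 days, C57BL/6J as normal controls. Fasting blood glucose, glycosylated haemoglobin, AGE, insulin, HOMA-IR, cholesterol, LDL-c, TG, serum creatinine and BUN determined. Mean ± SD, 8-9 mice per group.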

Data set [23] relates to Mus musculus. Description: Antidiabetic activity in KK-Ay mouse assessed as effect on glycosylated haemoglobin level at 5 mg/kg, po for 50 days by glucose oxidase method (reference value: 8.74 +/- 1.08%). It counts as functional. Particulars: time 50 day. The gist of the method: as §6
The subject of data set [24] is Mus musculus. The data set can be described thus: Antidiabetic activity in KK-Ay mouse assessed as effect on insulin level at 5 mg/kg, […] by ELISA (reference value: 226 +/- 15.5 mU/l). It counts as functional.
The test system of data set [25] is L6. The data set can be described thus: Induction of glycolysis in rat L6 cells assessed as increase in lactate release at 20 uM measured after 24 hrs.
The test system of data set [26] is Mus musculus. The data set can be described thus: Anti-diabetic activity in high fat diet-fed KK-Ay mouse model of obesity and diabetes assessed as improved pathological changes in pancreas at 5 mg/kg, po by hematoxylin and eosin staining based histopathological analysis. It counts as functional, organism-based. The method in brief: as §5

Consider two compounds from ChEMBL document CHEMBL4818983, “Structure-activity relationship and hypoglycemic activity of tricyclic matrines with advantage of treating diabetic nephropathy” (Eur J Med Chem, 2020).

The source made the active and inactive calls. The rule behind the calls is not given here.

For `CN(C)C(=N)NC(=N)N` [METFORMIN], the Ratio in data set [1] came out at 1.53.
For `CN(CCOc1ccc(CC2SC(=O)NC2=O)cc1)c1ccccn1` (stereo unspecified) [ROSIGLITAZONE], the Activity in data set [2] came to 6.82 g; in [3] it was 6.1 mL/day; in [8] it was 1.84 mM; in data set [9], 4.58 g/day; in data set [11], 1.08 mM; in data set [12], 30.4. Further, the Activity in data set [13] is 8.31 mM; in data set [14], 51.6 µM; in data set [16] it was 12 mM; in data set [18], 1.27 µg/mL; in data set [19], “Dose-Dependent Effect”; in data set [22] it was 7.66 mM. Also, the Activity is reported as 6.09% in data set [23] and 89.3 mU/L in data set [24]. Besides, the outcome in [4], in data set [5], in data set [6], in data set [7], in data set [10] and in data set [15] was Active. The result in data set [17], in [20], in [21], in [25] and in data set [26] was Active.
